Experimental data from different studies.
Lines come from different studies, so protocols differ.
Effect on: cell growth or viability

COCCCNC(=O)c1ccc(-c2nc3ccc4[nH]ncc4c3c3c2CCCC3)cc1 — GI50 (MV4-11; resazurin; 72 h): 2.9 µM
O=C(CCCCCCSc1ccc2ccccc2c1)NO — viability (HBL1; ATP luminescence; 0.5 µM, 5 days): 113%
CC(C)(C)[C@H](N)C(=O)Nc1ccccc1/N=c1\cc(-c2ccc3c(c2)OCCO3)oc2cc(F)ccc12 — inhibition (MDA-MB-468; CCK-8; 1 µM): -0.62%
COc1cccc(Cn2nc(-c3ccc(CN)o3)c3ccccc32)c1 — inhibition (RBE; ATP luminescence; 46 µM, 72 h): 78%
COCCC(=O)Nc1ccccc1/N=c1\cc(-c2ccc3nc(N)oc3c2)oc2ccccc12 — inhibition (MDA-MB-468; CCK-8; 1 µM): 0.9%
CN(C)CCNC(=O)c1ccc(-c2nc3ccc4[nH]ncc4c3c3c2CCCC3)cc1 — GI50 (MV4-11; resazurin; 72 h): 0.025 µM
OCc1ccc(-c2nn(Cc3ccccc3F)c3ccccc23)o1 — inhibition (RBE; ATP luminescence; 46 µM, 72 h): 68%
NCC(=O)Nc1ccccc1/N=c1\cc(-c2ccc3c(c2)OCO3)oc2c([N+](=O)[O-])cccc12 — inhibition (MDA-MB-468; CCK-8; 1 µM): 5.28%
O=C(NCCc1ccccn1)c1ccc(-c2nc3ccc4[nH]ncc4c3c3c2CCCC3)cc1 — GI50 (MV4-11; resazurin; 72 h): 1 µM
O=C(/C=C/c1cccc(C(=O)NO)c1)NO — viability (HBL1; ATP luminescence; 0.1 µM, 5 days): 119%
CN(C)CCN(C)C(=O)c1ccc(-c2nc3ccc4[nH]ncc4c3c3c2CCCCC3)nc1 — GI50 (MV4-11; resazurin; 72 h): 1.2 µM
OCc1ccc(-c2ccn(Cc3ccccc3)n2)o1 — inhibition (RBE; ATP luminescence; 46 µM, 72 h): 47%
C[C@H](Nc1ccc2c(c1)OCCn1cc(N3C(=O)OC[C@H]3C(F)F)nc1-2)C(N)=O — EC50 (MDA-MB-361; ATP luminescence; 5 days): 0.0075 µM
O=C(NC1CCCCC1)c1ccc(-c2nc3ccc4[nH]ncc4c3c3c2CCCC3)cc1 — GI50 (MV4-11; resazurin; 72 h): 4.3 µM
NCc1ccc(-c2nn(Cc3ccccn3)c3cccnc23)o1 — inhibition (RBE; ATP luminescence; 46 µM, 72 h): 74%
CN(C)CCN(C)C(=O)c1ccc(-c2nc3ccc4[nH]ncc4c3c3c2CC(F)(F)CC3)cc1 — GI50 (MV4-11; resazurin; 72 h): 0.748 µM
CCN(Cc1ccc(F)cc1F)c1ccc(CO)c(Cl)c1 — inhibition (RBE; ATP luminescence; 46 µM, 72 h): 82%
COc1ccc2/c(=N/c3ccccc3NC(=O)N3CCOCC3)cc(-c3ccc4c(c3)OCCO4)oc2c1 — inhibition (MDA-MB-468; CCK-8; 1 µM): 18.7%
O=C(NO)c1ccc(CC(=O)N(CCO)c2ccccc2)cc1 — viability (HBL1; ATP luminescence; 0.5 µM, 5 days): 117%
CN1CCN(C(=O)c2ccc(-c3nc4ccc5[nH]ncc5c4c4c3CCCC4)cc2)CC1 — GI50 (MV4-11; resazurin; 72 h): 1.3 µM
NCC(=O)Nc1ccccc1/N=c1\cc(-c2ccc3c(c2)OCCO3)oc2ccccc12 — inhibition (MDA-MB-468; CCK-8; 1 µM): 4.61%
OCc1ccc(-c2nn(Cc3ccccc3)c3ccccc23)s1 — inhibition (RBE; ATP luminescence; 46 µM, 72 h): 30%
C[C@H](N)C(=O)Nc1ccccc1/N=c1\cc(-c2ccc3c(c2)OCCO3)oc2cc(F)ccc12 — inhibition (MDA-MB-468; CCK-8; 1 µM): 12.8%
CCN(Cc1ccc(C)cc1)c1ccc(CO)c(Cl)c1 — inhibition (RBE; ATP luminescence; 46 µM, 72 h): 95%
O=C(Nc1ccccc1/N=c1\cc(-c2ccc3c(c2)OCO3)oc2ccccc12)N1CCNCC1 — inhibition (MDA-MB-468; CCK-8; 1 µM): -5.89%
OCc1ccc(-c2nn(Cc3ccccc3)c3ccccc23)o1 — inhibition (RBE; ATP luminescence; 46 µM, 72 h): 75%
Nc1nc2ccc(-c3c/c(=N\c4ccccc4NC(=O)CCN4CCOCC4)c4ccccc4o3)cc2o1 — inhibition (MDA-MB-468; CCK-8; 1 µM): 0.34%
NC(=O)c1ccc(-c2nc3ccc4[nH]ncc4c3c3c2CCCC3)cc1 — GI50 (MV4-11; resazurin; 72 h): 0.057 µM
